# Measurements from ChEMBL document CHEMBL1149332, “Synthesis of benzoylpyrimidines as antagonists of the corticotropin-releasing factor-1 receptor” (Bioorg Med Chem Lett, 2004).
# Experiments:
# [1] = target: T1, Corticotropin-releasing factor receptor 1 (Homo sapiens, UniProt P34998); assay: Binding affinity for recombinant human CRF1 receptor
# T1 sequence (P34998 whole entry): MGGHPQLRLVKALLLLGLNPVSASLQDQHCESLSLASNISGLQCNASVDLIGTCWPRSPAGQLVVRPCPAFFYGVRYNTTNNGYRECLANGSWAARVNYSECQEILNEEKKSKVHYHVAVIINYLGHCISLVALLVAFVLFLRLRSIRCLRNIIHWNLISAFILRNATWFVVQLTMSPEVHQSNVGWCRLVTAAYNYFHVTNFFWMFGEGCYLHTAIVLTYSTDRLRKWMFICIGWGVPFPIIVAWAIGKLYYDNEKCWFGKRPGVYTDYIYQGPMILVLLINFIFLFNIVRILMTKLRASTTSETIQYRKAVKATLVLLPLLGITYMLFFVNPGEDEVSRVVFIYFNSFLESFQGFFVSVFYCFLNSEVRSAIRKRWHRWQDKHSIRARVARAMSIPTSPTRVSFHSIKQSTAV
# [2] = target: T1, Corticotropin-releasing factor receptor 1; assay: Inhibition of CRF-stimulated cAMP production in cells expressing CRF1 receptor
# In short: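 CHO cells expressing the CRF1 receptor; antagonism of CRF-stimulated cAMP production measured over a range of compound concentrations, with IC50 taken from the concentration-response.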
# [3] = target: Corticotropin releasing factor receptor (Rattus norvegicus, UniProt P47866+P35353); assay: Inhibition of CRF-stimulated ACTH release in primary rat anterior pituitary cells; format: functional, cell-based; details: pituitary gland cell
Ki [1],IC50 [2],IC50 [3],SMILES
26 nM,,,CCCN(CC1CC1)c1nc(C)nc(Cc2c(OC)cc(OC)cc2OC)c1C
630 nM,,,CCCN(CC1CC1)c1cc(C)nc(C(=O)c2c(OC)cc(OC)cc2OC)n1
15 nM,1200 nM,980 nM,CCCN(CC1CC1)c1nc(C)nc(C(=O)c2c(C)cc(C)cc2C)c1C
200 nM,,,CCCN(CC1CC1)c1cc(C(=O)c2c(C)cc(C)cc2C)nc(C)n1
55 nM,,,CCCN(CC1CC1)c1nc(C)nc(C(=O)c2c(C)cc(C)cc2C)c1CC
> 10000 nM,,,CCCN(CC1CC1)c1nc(C)nc(C(C)(C)c2c(OC)cc(OC)cc2OC)c1C
38 nM,1000 nM,,CCCN(CC1CC1)c1nc(C)nc(C(=O)c2c(OC)cc(OC)cc2OC)c1C
810 nM,,,CCCN(CC1CC1)c1nc(C)nc(C(=O)c2ccc(OC)cc2OC)c1C
1100 nM,,,CCCN(CC1CC1)c1cc(C(=O)c2c(OC)cc(OC)cc2OC)nc(C)n1
560 nM,,,C=C(c1nc(C)nc(N(CCC)CC2CC2)c1C)c1c(OC)cc(OC)cc1OC
> 10000 nM,,,CCCN(CC1CC1)c1cc(C(=O)c2c(C)c(C)c(C)c(C)c2C)nc(C)n1

# Further lines, the compound ahead of its results:
SMILES,Ki [1],IC50 [2],IC50 [3]
Cc1cc(C)c(C(=O)c2nc(C)nc(N3CCOCC3)c2C)c(C)c1,> 10000 nM,,
CCN(c1ccccc1)c1nc(C)nc(C(=O)c2c(C)cc(C)cc2C)c1C,470 nM,,
COC[C@@H]1CCCN1c1nc(C)nc(C(=O)c2c(C)cc(C)cc2C)c1C,380 nM,,
CCCN(CC1CC1)c1nc(C)nc(C(O)c2c(C)cc(C)cc2C)c1C (centres undefined),79 nM,,
C=CCN(CC=C)c1nc(C)nc(C(=O)c2c(C)cc(C)cc2C)c1C,38 nM,,
CCCN(CC1CC1)c1nc(C)nc(C(O)c2c(CC)cc(CC)cc2CC)c1C (centres undefined),360 nM,,
CCCN(CC1CC1)c1nc(C)nc(C(=O)c2c(C)c(C)c(C)c(C)c2C)c1C,5100 nM,,
CCCN(CC1CC1)c1nc(C)nc(C(=O)c2ccccc2C)c1C,810 nM,,
CCCN(CCO)c1nc(C)nc(C(=O)c2c(C)cc(C)cc2C)c1C,540 nM,,
C=CCc1c(C(=O)c2c(C)cc(C)cc2C)nc(C)nc1N(CCC)CC1CC1,31 nM,,
CCCN(CC1CC1)c1nc(C)nc(C(=O)c2c(CC)cc(CC)cc2CC)c1C,13 nM,,
CCCN(CCC)c1nc(C)nc(C(=O)c2c(C)cc(C)cc2C)c1C,58 nM,,
CCCN(CC1CC1)c1nc(C)nc(Nc2c(Cl)cc(Cl)cc2Cl)c1Cl,2.7 nM,,
Cc1cc(C)c(C(=O)c2nc(C)nc(N3CCCC3)c2C)c(C)c1,> 10000 nM,,
CCC(CC)Nc1nc(C)nc(C(=O)c2c(C)cc(C)cc2C)c1C,220 nM,,
